Measurements from different studies.
Protocols differ between the studies behind these lines.

SMILES | technique | pH | chromatographic logD
CCOC(=O)C1=C(C)N/C(=C/c2cc(C)n(-c3cccnc3)c2C)C1=O | HPLC | pH 7.4 | 1.9
O=C(Nc1ccccc1C(=O)NC1CC1)c1cccc(N2CCCC2=O)c1 |  | pH 7.4 | 4
CO[C@H](C(=O)N1Cc2c(-c3ccc(C(=O)N4CCCc5ccccc54)cn3)cnn2C[C@H]1C(C)C)c1cnn(C)c1 (single isomer, unassigned) | HPLC | pH 7.4 | 3.1
COc1cc(Cl)c(C(=O)N[C@@H](CN[C@H]2CC[C@@H](N)CC2)Cc2ccc(C#N)cc2)cc1-c1ccc(CN[C@H](C)c2ccc(C)cc2)o1 | HPLC | pH 7.5 | 2.9
CC1=C(C#N)[C@@H](c2ccc(C#N)cc2S(C)(=O)=O)N(C)C(=O)N1c1cccc(C(F)(F)F)c1 | HPLC | pH 7.5 | 3
Cc1n[nH]c(CC(=O)N2Cc3c(-c4ccc(C(=O)N5CCCc6ccccc65)cc4)cnn3C[C@H]2C)n1 | HPLC | pH 7.4 | 2.7
CCOC(=O)C1=C(C)N/C(=C/c2cc(C)n(-c3ccncc3)c2C)C1=O | HPLC | pH 7.4 | 1.9
CO[C@@H](C(=O)N1Cc2c(-c3ccc(C(=O)N4CCCc5ccccc54)cc3)cnn2C[C@H]1C(C)C)c1cnn(C)c1 (single isomer, unassigned) | HPLC | pH 7.4 | 4.1
CCc1nnc(NC(=O)c2nc(-c3ccc(Cl)cc3)n3c2CCCCC3)s1 |  | pH 7.4 | 6.8
CC1=C(C(N)=O)C(=O)/C(=C\c2cc(C)n(-c3ccccc3C(F)(F)F)c2C)N1 | HPLC | pH 7.4 | 2.8
CC(C)(C)C1=CC(=NNC(=O)c2ccc([N+](=O)[O-])cc2)C=C(C(C)(C)C)C1=O | HPLC | pH 7.4 | 4.9
Cc1oc(-c2ccccc2)nc1C(=O)NCCN1CCCCCC1=O |  | pH 7.4 | 4.5
CCOC(=O)C1=C(C)N/C(=C/c2cc(C)n(-c3ccc(SC)cc3)c2C)C1=O | HPLC | pH 7.4 | 3.3
O=C(Nc1ccc2c(c1)B(O)OC2)Nc1ccc(F)c(C(F)(F)F)c1 | HPLC | pH 7.4 | 2.5
Cn1c(-c2nc3cc(C(=O)N4CCCC(N)C4)ccc3n2C)cc2ccccc21 (stereo not drawn) | HPLC | pH 7.4 | 2.8
CC1=C(C#N)[C@@H](c2ccc(C#N)cc2)NC(=O)N1c1cccc(C(F)(F)F)c1 | HPLC | pH 7.5 | 2.8
CC1=C(C(=O)O)C(=O)/C(=C\c2cc(C)n(-c3ccccc3C(F)(F)F)c2C)N1 | HPLC | pH 7.4 | 3.2
C[C@H](C(=O)N1Cc2c(-c3ccc(C(=O)N4CCCc5ccccc54)cc3)cnn2C[C@H]1C)c1ccccc1 | HPLC | pH 7.4 | 5.2
N#CC(c1ccc(CNc2cccc3c2CN(C2CCC(=O)NC2=O)C3=O)cc1)N1CCOCC1 (stereo not drawn) | HPLC | pH 7.4 | 2
CCn1c(-c2nc3cc(C(=O)N4CCC[C@@H](N)C4)cc(OC)c3n2C)cc2cccnc21 | HPLC | pH 7.4 | 2.4
CCOC(=O)C1=C(C)N/C(=C/c2cc(CC)n(-c3ccccc3C(F)(F)F)c2CC)C1=O | HPLC | pH 7.4 | 3.6
